Reference: ChEMBL document CHEMBL1157608, “The discovery of 4-{1-[({2,5-dimethyl-4-[4-(trifluoromethyl)benzyl]-3-thienyl}carbonyl)amino]cyclopropyl}benzoic acid (MK-2894), a potent and selective prostaglandin E2 subtype 4 receptor antagonist” (J Med Chem, 2010)

Assays:
Thromboxane A2 receptor = target: T1, Thromboxane A2 receptor (Homo sapiens, UniProt P21731); assay: Displacement of [3H]SQ29548 from human TP receptor expressed in HEK293-EBNA cells by scintillation counting; format: cell-based
T1 sequence (P21731 whole entry): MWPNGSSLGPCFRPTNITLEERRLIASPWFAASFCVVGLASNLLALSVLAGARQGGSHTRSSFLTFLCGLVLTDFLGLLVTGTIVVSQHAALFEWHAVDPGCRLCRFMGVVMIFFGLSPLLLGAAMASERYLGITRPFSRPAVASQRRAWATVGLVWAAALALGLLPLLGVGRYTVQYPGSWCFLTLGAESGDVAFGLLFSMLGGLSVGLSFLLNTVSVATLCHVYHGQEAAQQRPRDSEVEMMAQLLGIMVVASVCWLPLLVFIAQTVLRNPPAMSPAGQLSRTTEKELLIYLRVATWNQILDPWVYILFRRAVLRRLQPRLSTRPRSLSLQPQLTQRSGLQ
Method in brief: (§1)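 Radioligand binding on membranes from HEK 293(EBNA) clonal lines overexpressing each prostanoid receptor, using the respective 3H-prostaglandin or thromboxane ligand; EP4 binding also run with 10% human serum; Ki as means of at least three experiments (rEP2, rEP3 n = 1).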

[1] = target: T2, Prostaglandin D2 receptor 2 (Homo sapiens, UniProt Q9Y5Y4); assay: Displacement of [3H]PGD2 from human DP2 receptor expressed in HEK293-EBNA cells by scintillation counting; format: cell-based; method in brief: as §1
T2 sequence (Q9Y5Y4 whole entry): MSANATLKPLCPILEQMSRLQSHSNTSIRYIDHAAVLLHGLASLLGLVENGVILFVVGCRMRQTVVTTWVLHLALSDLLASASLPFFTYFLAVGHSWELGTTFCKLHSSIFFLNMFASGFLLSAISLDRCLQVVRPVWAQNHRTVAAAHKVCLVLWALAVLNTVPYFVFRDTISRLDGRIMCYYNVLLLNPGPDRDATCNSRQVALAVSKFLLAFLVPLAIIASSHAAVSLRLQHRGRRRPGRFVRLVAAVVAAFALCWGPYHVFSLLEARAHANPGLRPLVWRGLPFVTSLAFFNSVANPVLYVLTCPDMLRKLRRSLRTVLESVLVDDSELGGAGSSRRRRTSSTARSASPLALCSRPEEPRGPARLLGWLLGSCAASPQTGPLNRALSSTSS

[2] = target: Prostaglandin F2-alpha receptor (Homo sapiens, UniProt P43088); assay: Displacement of [3H]PGF2alpha from human FP receptor expressed in HEK293-EBNA cells by scintillation counting; format: cell-based; method in brief: as §1
[3] = target: T3, Prostaglandin E2 receptor EP4 subtype (Homo sapiens, UniProt P35408); assay: Antagonist activity at human EP4 receptor expressed in HEK293 cells assessed as inhibition of PGE2-induced cAMP accumulation by scintillation proximity assay; format: functional, cell-based
Method in brief: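 HEK 293 cells; inhibition of PGE2-induced cAMP accumulation measured, with and without 10% human serum; means of at least three experiments.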

Prostacyclin receptor = Prostacyclin receptor (Homo sapiens, UniProt P43119); assay: Displacement of [3H]iloprost from human IP receptor expressed in HEK293-EBNA cells by scintillation counting; format: cell-based; method in brief: as §1
[4] = target: T4, Prostaglandin D2 receptor (Homo sapiens, UniProt Q13258); assay: Displacement of [3H]PGD2 from human DP1 receptor expressed in HEK293-EBNA cells by scintillation counting; format: cell-based; method in brief: as §1
T4 sequence (Q13258 whole entry): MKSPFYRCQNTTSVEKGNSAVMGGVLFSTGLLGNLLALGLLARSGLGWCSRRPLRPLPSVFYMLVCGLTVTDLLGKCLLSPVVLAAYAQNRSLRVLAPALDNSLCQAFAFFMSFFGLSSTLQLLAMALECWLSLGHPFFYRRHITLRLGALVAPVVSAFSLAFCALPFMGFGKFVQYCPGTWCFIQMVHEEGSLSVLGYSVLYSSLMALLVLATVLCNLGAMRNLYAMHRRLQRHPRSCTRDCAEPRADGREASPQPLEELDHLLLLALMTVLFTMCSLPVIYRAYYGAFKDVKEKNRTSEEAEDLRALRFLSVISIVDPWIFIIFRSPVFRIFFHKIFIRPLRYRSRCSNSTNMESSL

[5] = target: Prostaglandin E2 receptor EP2 subtype (Homo sapiens, UniProt P43116); assay: Displacement of [3H]PGE2 from human EP2 receptor expressed in HEK293-EBNA cells by scintillation counting; format: cell-based; method in brief: as §1
[6] = target: T5, Prostaglandin E2 receptor EP3 subtype (Homo sapiens, UniProt P43115); assay: Displacement of [3H]PGE2 from human EP3 receptor expressed in HEK293-EBNA cells by scintillation counting; format: cell-based; method in brief: as §1
T5 sequence (P43115 whole entry): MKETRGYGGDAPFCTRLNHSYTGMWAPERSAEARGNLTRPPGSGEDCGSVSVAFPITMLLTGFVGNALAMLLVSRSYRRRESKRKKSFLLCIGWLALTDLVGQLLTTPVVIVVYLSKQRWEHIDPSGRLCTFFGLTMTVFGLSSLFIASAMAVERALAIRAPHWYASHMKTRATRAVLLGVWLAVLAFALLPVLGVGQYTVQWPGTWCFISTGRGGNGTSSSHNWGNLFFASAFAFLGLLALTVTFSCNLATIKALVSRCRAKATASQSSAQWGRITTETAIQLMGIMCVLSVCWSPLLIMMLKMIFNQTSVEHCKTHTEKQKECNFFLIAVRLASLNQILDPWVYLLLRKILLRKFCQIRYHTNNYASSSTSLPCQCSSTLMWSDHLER

[7] = target: T6, Prostaglandin E2 receptor EP1 subtype (Homo sapiens, UniProt P34995); assay: Displacement of [3H]PGE2 from human EP1 receptor expressed in HEK293-EBNA cells by scintillation counting; format: cell-based; method in brief: as §1
T6 sequence (P34995 whole entry): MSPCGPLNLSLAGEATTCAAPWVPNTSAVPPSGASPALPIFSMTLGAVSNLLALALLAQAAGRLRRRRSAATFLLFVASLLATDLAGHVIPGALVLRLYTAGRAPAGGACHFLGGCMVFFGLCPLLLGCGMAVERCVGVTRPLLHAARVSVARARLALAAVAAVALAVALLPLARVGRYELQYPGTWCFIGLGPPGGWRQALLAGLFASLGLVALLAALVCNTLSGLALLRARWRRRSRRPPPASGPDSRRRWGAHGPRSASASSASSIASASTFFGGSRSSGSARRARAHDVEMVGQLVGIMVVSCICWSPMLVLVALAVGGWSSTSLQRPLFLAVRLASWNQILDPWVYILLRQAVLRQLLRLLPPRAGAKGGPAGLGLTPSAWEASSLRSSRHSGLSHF

[8] = target: T3, Prostaglandin E2 receptor EP4 subtype; assay: Displacement of [3H]PGE2 from human EP4 receptor expressed in HEK293-EBNA cells by scintillation counting; format: cell-based; method in brief: as §1
Rattus norvegicus [9] = species: Rattus norvegicus; assay: Analgesic activity against complete Freund's adjuvant-induced Sprague-Dawley rat inflammatory pain assessed as inhibition of chronic paw swelling; format: functional
Method in brief: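 Adjuvant-induced arthritis in rats: CFA injected into primary paw on day 0; oral dosing in 0.5% methocel once daily for 9 days starting day 9; secondary paw swelling measured; plasma levels taken 24 h after final dose; n = 7/group; 1-way ANOVA/Dunnett's vs vehicle.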

Rattus norvegicus [10] = assay: Analgesic activity in po dosed Sprague-Dawley rat assessed as inhibition of carrageenan-induced mechanical hyperalgesia relative to control; format: functional
Method in brief: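 SD rats given subplantar carrageenan; compound dosed orally as a single dose; mechanical hyperalgesia read at 3 h post carrageenan, 1 h post dose; inhibition expressed vs vehicle control; n = 10-20/group; 1-way ANOVA/Dunnett's.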

T3 sequence (P35408 whole entry): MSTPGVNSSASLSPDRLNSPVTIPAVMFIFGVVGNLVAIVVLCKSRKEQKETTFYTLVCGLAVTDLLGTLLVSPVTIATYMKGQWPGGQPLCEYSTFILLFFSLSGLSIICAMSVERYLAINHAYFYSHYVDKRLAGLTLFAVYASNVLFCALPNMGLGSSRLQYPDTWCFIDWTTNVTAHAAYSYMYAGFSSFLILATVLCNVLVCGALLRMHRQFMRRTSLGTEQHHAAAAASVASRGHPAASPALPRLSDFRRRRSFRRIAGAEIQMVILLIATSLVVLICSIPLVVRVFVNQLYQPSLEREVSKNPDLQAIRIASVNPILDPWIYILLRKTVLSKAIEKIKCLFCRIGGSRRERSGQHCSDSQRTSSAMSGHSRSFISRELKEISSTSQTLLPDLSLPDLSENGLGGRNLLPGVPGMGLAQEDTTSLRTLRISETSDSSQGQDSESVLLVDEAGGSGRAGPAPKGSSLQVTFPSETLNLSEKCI
Prostaglandin E2 receptor EP2 subtype, sequence (P43116 whole entry): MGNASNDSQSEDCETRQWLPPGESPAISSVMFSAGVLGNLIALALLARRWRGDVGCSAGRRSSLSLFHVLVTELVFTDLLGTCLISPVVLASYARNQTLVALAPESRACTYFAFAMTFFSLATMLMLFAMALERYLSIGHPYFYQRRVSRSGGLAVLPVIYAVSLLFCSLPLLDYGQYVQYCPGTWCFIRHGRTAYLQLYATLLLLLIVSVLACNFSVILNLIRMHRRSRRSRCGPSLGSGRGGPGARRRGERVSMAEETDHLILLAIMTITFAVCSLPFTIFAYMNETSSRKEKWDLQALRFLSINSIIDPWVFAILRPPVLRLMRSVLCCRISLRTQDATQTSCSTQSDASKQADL
Prostacyclin receptor, sequence (P43119 whole entry): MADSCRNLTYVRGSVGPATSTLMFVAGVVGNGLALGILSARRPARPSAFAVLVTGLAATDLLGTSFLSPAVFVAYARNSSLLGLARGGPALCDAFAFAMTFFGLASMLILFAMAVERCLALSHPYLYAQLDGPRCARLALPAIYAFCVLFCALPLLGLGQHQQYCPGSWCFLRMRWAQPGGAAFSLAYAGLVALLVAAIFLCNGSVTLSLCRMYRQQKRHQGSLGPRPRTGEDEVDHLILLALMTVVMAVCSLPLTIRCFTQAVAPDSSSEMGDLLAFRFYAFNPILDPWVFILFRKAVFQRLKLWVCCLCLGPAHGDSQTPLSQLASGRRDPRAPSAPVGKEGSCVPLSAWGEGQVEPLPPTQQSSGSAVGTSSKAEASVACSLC
Prostaglandin F2-alpha receptor, sequence (P43088 whole entry): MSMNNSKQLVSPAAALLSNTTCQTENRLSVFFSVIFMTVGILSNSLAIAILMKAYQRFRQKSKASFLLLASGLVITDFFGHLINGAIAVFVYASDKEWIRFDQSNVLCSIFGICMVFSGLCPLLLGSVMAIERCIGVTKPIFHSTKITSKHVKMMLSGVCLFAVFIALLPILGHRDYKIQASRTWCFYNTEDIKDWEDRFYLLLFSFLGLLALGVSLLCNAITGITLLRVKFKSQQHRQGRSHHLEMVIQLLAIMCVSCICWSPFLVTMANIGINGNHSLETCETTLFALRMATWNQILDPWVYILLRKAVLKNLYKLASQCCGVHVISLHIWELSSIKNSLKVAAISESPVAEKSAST

Structure (SMILES)	Ki (Thromboxane A2 receptor) [nM]	Ki [1] [nM]	Ki [2] [nM]	IC50 [3] [nM]	Ki (Prostacyclin receptor) [nM]	Ki [4] [nM]	Ki [5] [nM]	Ki [6] [nM]	Ki [7] [nM]	Ki [8] [nM]	ED50 (Rattus norvegicus [9])	inhibition (INH) (Rattus norvegicus [10]) [%]
O=C(O)c1ccc(CNC(=O)c2c(Cl)sc(Cl)c2Cc2cccc(Cl)c2)cc1	> 628	> 628	> 628	1.6	> 628	> 628	43	> 628	> 628	0.72		
C[C@H](NC(=O)c1cscc1Cc1cccc(Cl)c1)c1ccc(C(=O)O)cc1	> 7280	> 7280	> 7280	12	> 7280	> 7280	16	> 7280	> 7280	6.4		
Cc1sc(C)c(C(=O)N[C@@H](C)c2ccc(C(=O)O)cc2)c1Cc1ccc(C(F)(F)F)cc1	> 5470	> 5470	> 5470	4.5	> 5470	> 5470	1190	> 5470	> 5470			
Cc1sc(C)c(C(=O)NC2(c3ccc(-c4nn[nH]n4)cc3)CC2)c1Cc1ccc(C(F)(F)F)cc1	> 501	> 501	> 501	2.3	> 501	> 501	> 29000	> 501	> 501	0.63		
Cc1sc(C)c(C(=O)N[C@@H](C)c2ccc(C(=O)O)cc2)c1Cc1cccc(C(F)(F)F)c1	> 3460	> 3460	> 3460	4.7	> 3460	> 3460	800	> 3460	> 3460	2.5		
C[C@H](NC(=O)c1c(Cl)sc(Cl)c1Cc1cccc(Cl)c1)c1ccc(C(=O)O)cc1	> 456	> 456	> 456	3.6	> 456	> 456	746	> 456	> 456			
CS(=O)(=O)c1ccc(C2=C(c3ccccc3)C(=O)OC2)cc1 [ROFECOXIB]											0.7 mg/kg	
CS(=O)(=O)c1ccc(C2=C(c3ccc(F)c(F)c3)C(=O)OC2)cc1											0.5 mg/kg	70
Cc1sc(C)c(C(=O)NC2(c3ccc(C(=O)O)cc3)CC2)c1Cc1cccc(C(F)(F)F)c1	> 4990	> 4990	> 4990		> 4990	> 4990	> 29100	> 4990	> 4990	0.75		
Cc1sc(C)c(C(=O)N[C@@H](C)c2ccc(C(=O)O)cc2)c1Cc1cccc(Cl)c1	> 2230	> 2230	> 2230	8.6	> 2230	> 2230	467	> 2230	> 2230			
C[C@@H](NC(=O)c1c(Cl)sc(Cl)c1Cc1cccc(Cl)c1)c1ccc(C(=O)O)cc1	> 224	> 224	> 224	1.8	> 224	> 224	384	> 224	> 224	0.87		
COc1cccc(OC)c1C1(C(=O)NS(=O)(=O)Cc2ccc(N3Cc4c(c(OCC(F)(F)F)c5cccnc5c4OCC(F)(F)F)C3=O)c(C)c2)CC1											0.003 mg/kg/day	
Cc1sc(C)c(C(=O)N[C@@H](C)c2ccc(C(=O)O)cc2)c1Cc1ccc(Cl)cc1	> 2120	> 2120	> 2120	5.4	> 2120	> 2120	202	> 2120	> 2120	2.9		
